# Laboratory results as given in article PMC11336813 (Heliyon, 2024).
# Read-outs that look alike come from different tables or passages of the source.
# Experiments:
# CYP3A4 = details: human liver microsomes; cited from earlier work
# CYP2C19 = details: human liver microsomes; cited from earlier work
# CYP2C9 = details: human liver microsomes; cited from earlier work
# [1] = cited from earlier work
# [2] = Total PER plasma concentration by HPLC-MS/MS; type: in vivo, children with epilepsy
# plasma proteins = details: cited from earlier work
# Free = type: in vivo, children with epilepsy
# Outline: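 Children aged 0–16 y on an unchanged oral PER dose for ≥4 weeks, dosed in the evening. Blood (2 mL, EDTA) drawn 8:00–10:00 a.m. next day, spun 1 610 ×g for 5 min, and plasma stored at −80 °C. Plasma (200 μL) ultrafiltered at 13 680 ×g for 20 min at 4 °C. Ultrafiltrate (40 μL) plus PER-D5 internal standard was methanol-precipitated, then run on C18 reversed-phase positive-mode MRM against a least-squares linear calibration.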
# [3] = type: physicochemical; details: n = 5
# [4] = cited from earlier work; remark: listed apart in the source
# [5] = 57 plasma samples, steady state
# [6] = Group A: cotherapy enzyme inducers, n = 11
# [7] = Group B: cotherapy not strong enzyme inducers/not inhibitors, n = 10
# [8] = Group C: cotherapy enzyme inhibitors (VPA), n = 31
# [9] = Group D: cotherapy enzyme inducers + VPA, n = 5
# [10] = patient No. 25, PER 5 mg·d^−1 with VPA
compound,measurement,setting,value
"CCCC(CCC)C(=O)O [VPA, valproic acid]",Inhibitory effect on CYP3A4,CYP3A4,minor inhibitory effects
same,Inhibitory effect on CYP2C19,CYP2C19,minor inhibitory effects
same,Inhibition of CYP2C9 activity,CYP2C9,potent inhibition
"N#Cc1ccccc1-c1cc(-c2ccccn2)cn(-c2ccccc2)c1=O [PER, Perampanel]",Plasma half-life,[1],approximately 105 h
same,Decrease of mean PER AUC values,[1]; with OXC,50%
same,Decrease in blood concentration,[1]; with drugs that induce liver CYP3A4/5,2–3 fold
same,Decrease in PER plasma concentrations,"[1]; with enzyme-induced AEDs (OXC, CBZ, PHB)",2–3 fold
same,"Total concentration, range",[2]; [5],90.17 to 1867.73 ng/mL
same,"Total PER concentration, mean ± SD",[2]; [6],311.32 ± 190.14 ng/mL
same,"Total PER concentration, mean ± SD",[2]; [7],490.97 ± 255.71 ng/mL
same,"Total PER concentration, mean ± SD",[2]; [8],745.60 ± 415.53 ng/mL
same,"Total PER concentration, mean ± SD",[2]; [9],780.14 ± 459.18 ng/mL
same,"Total PER concentration, mean ± SD","[2]; VPA cotherapy, n = 36",750.40 ± 415.02 ng/mL
same,Total drug PER concentration,"[2]; child No. 38, PER 2 mg·d^−1",289.24 ng/mL
same,"Total PER concentration, mean ± SD","[2]; not VPA cotherapy, n = 21",396.87 ± 236.55 ng/mL
same,Total drug PER concentration,[2]; [10],1158.38 ng/mL
same,Bound to plasma proteins,plasma proteins; after oral administration,95%
same,Free PER available to exert pharmacological effects,plasma proteins,5%
same,"Free concentration, range",Free; [5],0.42 to 23.14 ng/mL
same,"Free concentration, mean ± SD","Free; 57 plasma samples, steady state, oral PER 2.00–8.00 mg·d^−1",8.09 ± 5.85 ng/mL
same,"Free PER concentration, mean ± SD",Free; [6],4.80 ± 3.70 ng/mL
same,"Free PER concentration, mean ± SD",Free; [7],5.28 ± 5.57 ng/mL
same,"Free PER concentration, mean ± SD",Free; [8],9.84 ± 5.66 ng/mL
same,"Free PER concentration, mean ± SD",Free; [9],10.09 ± 7.54 ng/mL
same,"Free PER concentration, mean ± SD","Free; VPA cotherapy, n = 36",9.87 ± 5.83 ng/mL
same,Free drug PER concentration,"Free; child No. 38, PER 2 mg·d^−1",1.95 ng/mL
same,"Free PER concentration, mean ± SD","Free; not VPA cotherapy, n = 21",5.03 ± 4.57 ng/mL
same,Free drug PER concentration,Free; [10],17.71 ng/mL
same,Autosampler 5°C-8 h (x̄ ± s),[3]; nominal 1 ng·mL^−1,1.03 ± 0.05 ng/mL
same,frozen at −20 °C for 15 days (x̄ ± s),[3]; nominal 1 ng·mL^−1,0.96 ± 0.09 ng/mL
same,frozen at −20 °C for 30 days (x̄ ± s),[3]; nominal 1 ng·mL^−1,0.96 ± 0.08 ng/mL
same,frozen at −80 °C for 45 days (x̄ ± s),[3]; nominal 1 ng·mL^−1,0.97 ± 0.02 ng/mL
same,frozen at −80 °C for 60 days (x̄ ± s),[3]; nominal 1 ng·mL^−1,0.95 ± 0.07 ng/mL
same,Short-term 4 h (x̄ ± s),"[3]; nominal 1 ng·mL^−1, room temperature (about 25 °C) 4 h",1.01 ± 0.09 ng/mL
same,Freeze-thaw Stability (x̄ ± s),"[3]; nominal 1 ng·mL^−1, three freeze–thaw cycles (−20 °C/room temperature)",1.02 ± 0.05 ng/mL
same,Autosampler 5°C-8 h (x̄ ± s),[3]; nominal 10 ng·mL^−1,9.99 ± 0.37 ng/mL
same,frozen at −20 °C for 15 days (x̄ ± s),[3]; nominal 10 ng·mL^−1,9.99 ± 0.22 ng/mL
same,frozen at −20 °C for 30 days (x̄ ± s),[3]; nominal 10 ng·mL^−1,9.79 ± 0.21 ng/mL
same,frozen at −80 °C for 45 days (x̄ ± s),[3]; nominal 10 ng·mL^−1,10.03 ± 0.38 ng/mL
same,frozen at −80 °C for 60 days (x̄ ± s),[3]; nominal 10 ng·mL^−1,10.85 ± 0.38 ng/mL
same,Short-term 4 h (x̄ ± s),"[3]; nominal 10 ng·mL^−1, room temperature 4 h",9.94 ± 0.42 ng/mL
same,Freeze-thaw Stability (x̄ ± s),"[3]; nominal 10 ng·mL^−1, three freeze–thaw cycles",9.99 ± 0.08 ng/mL
same,Autosampler 5°C-8 h (x̄ ± s),[3]; nominal 40 ng·mL^−1,37.53 ± 1.46 ng/mL
same,frozen at −20 °C for 15 days (x̄ ± s),[3]; nominal 40 ng·mL^−1,39.06 ± 1.06 ng/mL
same,frozen at −20 °C for 30 days (x̄ ± s),[3]; nominal 40 ng·mL^−1,38.87 ± 1.52 ng/mL
same,frozen at −80 °C for 45 days (x̄ ± s),[3]; nominal 40 ng·mL^−1,43.90 ± 1.23 ng/mL
same,frozen at −80 °C for 60 days (x̄ ± s),[3]; nominal 40 ng·mL^−1,43.64 ± 1.27 ng/mL
same,Short-term 4 h (x̄ ± s),"[3]; nominal 40 ng·mL^−1, room temperature 4 h",38.09 ± 1.40 ng/mL
same,Freeze-thaw Stability (x̄ ± s),"[3]; nominal 40 ng·mL^−1, three freeze–thaw cycles",37.39 ± 0.53 ng/mL
same,Autosampler 5°C-8 h (x̄ ± s),[3]; nominal 120 ng·mL^−1,113.16 ± 0.76 ng/mL
same,frozen at −20 °C for 15 days (x̄ ± s),[3]; nominal 120 ng·mL^−1,121.27 ± 3.40 ng/mL
same,frozen at −20 °C for 30 days (x̄ ± s),[3]; nominal 120 ng·mL^−1,119.85 ± 2.22 ng/mL
same,frozen at −80 °C for 45 days (x̄ ± s),[3]; nominal 120 ng·mL^−1,130.97 ± 2.18 ng/mL
same,frozen at −80 °C for 60 days (x̄ ± s),[3]; nominal 120 ng·mL^−1,132.67 ± 1.39 ng/mL
same,Short-term 4 h (x̄ ± s),"[3]; nominal 120 ng·mL^−1, room temperature 4 h",111.97 ± 2.47 ng/mL
same,Freeze-thaw Stability (x̄ ± s),"[3]; nominal 120 ng·mL^−1, three freeze–thaw cycles",115.95 ± 6.88 ng/mL
same,Reference range of blood (total) PER concentration,[4],86 to 1000 ng/mL
